# TbMetRS inhib = blocks T. brucei methionyl-tRNA synthetase activity; inhibition, % at 11.9 µM; 360,000 tested, 0.4% active; purified T. brucei MetRS, ATP depletion, Kinase-Glo luminescence;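 active = inhibition above a per-plate cutoff of the control wells' mean inhibition plus 3 SD, cut at about 5.5% in these data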;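 note: 0% = DMSO wells median and 100% = median of wells with control inhibitor compound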
#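 Dosing: 11.9 µM single point; system: parasite MetRS enzyme; technique: luminescence of leftover ATP; times: 15 min enzyme-compound preincubation, 2 h reaction, 10 min detection, 25 °C; replicates: each compound tested once; read-out basis: percent inhibition relative to median high and low control wells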
# m5-HT2A agonist = activates the mouse 5-HT2A serotonin receptor; P35363; CHO-K1 mHTR2A beta-arrestin complementation, luminescence; percent of 30 µM serotonin response; activation, % at 7.6 µM; 360,000 tested, 0.66% active; AID 624169;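 active = activation above a run cutoff, the mean activation of all tested compounds plus 3 SD, cut at about 14% in these data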;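 note: 0% = plate median of compound wells and 100% = 30 µM serotonin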
# MsrA act = activates bovine MsrA enzyme; purified bovine MsrA, absorbance read-out; activation, % at 10.6 µM; 360,000 tested, 0.3% active; in the data active = activation above about 7.5%;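 note: 0% = vehicle and 100% = reference activator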
# MsrA inhibitor = inhibitors of bovine MsrA; purified bovine MsrA, absorbance read-out; 360,000 tested, 0.75% active; AID 651718; inhibition, % at 15.5 µM; in the data active = inhibition above about 4.5%;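 note: 0% = vehicle wells with enzyme and 100% = reference inhibitor wells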
# AI-2 QS modul = modulators of Vibrio harveyi AI-2 quorum sensing system. Vibrio harveyi JMH597 AI-2 luminescence/OD600 ratio, 9 h; stronger effect = lower value; strain lacks LuxN and CqsS sensors; 0 = neutral-control median. activity change, % at 7.5 µM. 300,000 tested, 0.4% active; in the data active = activity change below about -75%, passing the limit was not always enough;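 note: luminescence divided by OD600 gain over 9 h not by final OD600 alone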
# AHR act = activates the human aryl hydrocarbon receptor | AHR-responsive luciferase reporter cells, luminescence | activation, % at 5 µM | 320,000 tested, 2.5% active | P35869; in the data active = activation above about 47%;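 note: 0% = vehicle wells and 100% = reference agonist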
# MOR ag counter = activates human mu opioid receptor in HTR2A counterscreen. 2,300 tested, 5.3% active. AID 624380. shares compounds with m5-HT2A agonist. U2OS OPRM1 beta-arrestin PathHunter, luminescence; DMSO 0%, DAMGO 9.3 µM 100%. activation, % at 9.3 µM;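 active = mean activation above the mean of DMSO-only wells plus 3 SD, cut at about 0.5% in these data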
# Target sequence (P35372 whole entry, looked up): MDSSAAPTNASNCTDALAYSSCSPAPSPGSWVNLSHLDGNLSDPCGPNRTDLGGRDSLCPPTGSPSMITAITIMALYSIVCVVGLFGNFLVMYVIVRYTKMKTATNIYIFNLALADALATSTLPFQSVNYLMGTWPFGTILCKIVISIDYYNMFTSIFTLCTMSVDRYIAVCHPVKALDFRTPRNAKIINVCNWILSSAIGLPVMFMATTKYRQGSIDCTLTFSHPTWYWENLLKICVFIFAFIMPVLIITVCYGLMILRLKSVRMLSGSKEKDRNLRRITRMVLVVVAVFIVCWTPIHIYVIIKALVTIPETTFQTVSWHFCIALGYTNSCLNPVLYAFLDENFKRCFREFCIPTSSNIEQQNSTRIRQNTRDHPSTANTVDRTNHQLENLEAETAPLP
# m5-HT2A ag conf = confirmation of mouse HTR2A serotonin receptor agonists; CHO-K1 PathHunter beta-arrestin recruitment, luminescence; DMSO 0%, 30 µM serotonin 100%; shares compounds with m5-HT2A agonist; activation, % at 7.6 µM; 2,300 tested, 19% active;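 active = mean activation across triplicates above the hit threshold derived in the original primary screen, cut at about 15% in these data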
# Starred values were filed as active, the others as inactive; / = no result given; ! = not active in a repeat. In the library only some 4.4% were active in any assay of this set; here they are far more common.
SMILES,TbMetRS inhib,m5-HT2A agonist,MsrA act,MsrA inhibitor,AI-2 QS modul,AHR act,MOR ag counter,m5-HT2A ag conf
Cc1oc(-c2ccc(Cl)cc2)nc1CS(=O)CC(=O)NCCCN1CCCC(C)C1 (centres undefined),-1,17*,-5,0,35,-1,0,-2
CN(C)S(=O)(=O)c1ccc(C(=O)NC(=O)CSc2nncs2)cc1,0,1,-1,0,/,0,/,/
COc1ccccc1CNC(=O)CN(c1ccc(C)cc1)S(=O)(=O)c1c(C)noc1C,0,17*,-3,-1,7,28,-1,-5
O=c1[nH]c(Nc2ccccn2)cc2ccccc12,0,6,-3,1,1,25,/,/
CCOC(=O)C1(CCCc2ccccc2)CCN(Cc2ccn[nH]2)CC1,0,15*,-2,2,44,8,-1,-5
O=C(O)C1CC=CCC1C(=O)NCCc1csc(-c2ccccc2)n1 (centres undefined),0,16*,-3,1,18,3,0,-3
COc1ccc2oc(C(=O)N3CCN(C(=O)c4ccco4)CC3)c(C)c2c1,0,14*,-1,0,11,5,-1,-2
CCOC(=O)CNC(=S)N(CCCN1CCCC1)Cc1cccs1,0,29*,-2,0,21,-7,-1,10
COc1ccc(OC)c(NC(=O)CSc2nc3[nH]c(=O)[nH]c(=O)c3s2)c1,0,18*,-8,2,/,/,-1,1
O=C(O)/C=C/C(=O)NCCc1cccc(Cl)c1,0,26*,-2,-1,-2,1,0,8
O=S(=O)(Nc1ccc(-c2csc(-c3ccccc3)n2)cc1)c1ccccc1,1,18*,-3,2,0,13,0,5
CCN1C(=O)[C@@H]2[C@@H]3CN(S(=O)(=O)c4ccc(C)cc4)[C@@H](c4ccccc4F)[C@@H]3C(=O)C[C@@H]2C1=O,-1,15*,-3,0,/,/,0,1
Cc1ccc(S(=O)(=O)N2CC3=C(c4ccccc4)CC4(C)C(=O)C(C)(C)CC4=C3C2)cc1 (centres undefined),/,/,/,0,/,/,/,/
O=C(O)C(c1ccccc1)C1(O)CCC1 (centres undefined),-1,5,-10,0,/,/,/,/
C[C@@]12CCC3[C@@](CCC4[C@@]3(C)CCC[C@@]4(C)C(=O)N3CCCCC3)(CC1=O)C2 (some centres undefined),0,14*,-3,-1,/,-1,0,-5
COc1ccc(OC)c(C2/C(=C(/O)c3cnn(-c4ccccc4)c3C)C(=O)C(=O)N2CCN(C)C)c1 (centres undefined),0,1,-3,0,4,1,/,/
CC1=NC2=CC=CC3=NC(C(Cl)(Cl)Cl)=NC(=N1)N23,/,/,/,1,/,/,/,/
COc1ccc(Nc2cc(C)nc3ccc(OC)cc23)cc1,-1,-6,-11,2,19,40,/,/
COc1ccc2nc(NC(=O)c3ccoc3C)sc2c1,-3,23*,-1,2,-1,-3,-1,-5
Cc1cccc(CN2CCN(c3ncccn3)CC2)c1,-1,37*,-5,-1,10,1,-1,93*
CCCCNC(=O)C1(C)CCN1C(=O)c1cncc(Br)c1 (centres undefined),0,-2,-2,1,/,/,/,/
Cc1cccc(NS(=O)(=O)c2ccc3c(c2)CCC(=O)N3)c1,-1,16*!,-1,1,15,1,0,5
Cc1cc(-c2onc(C)c2C(=O)Oc2ccc(Cl)cc2)no1,0,19*,-3,-1,13,1,0,-4
CCCc1cc(NCCCN2CCOCC2)n2c(nc3ccccc32)c1C#N,0,32*,-2,1,10,2,0,0
CN(Cc1ccccc1)C(=O)c1ccc(Nc2nc(C(N)Cc3ccc(C(F)(F)F)cc3)cs2)nc1 (centres undefined),0,5,-1,-1,/,/,/,/
SMILES,TbMetRS inhib,m5-HT2A agonist,MsrA act,MsrA inhibitor,AI-2 QS modul,AHR act,MOR ag counter,m5-HT2A ag conf
Cc1cc(N/C=C/C(=O)c2ccc(Br)cc2)no1,-1,1,-5,0,7,-4,/,/
COc1cc(NCCCCC(C)N)c2nccc(C)c2c1 (centres undefined),0,12,1,-1,/,/,/,/
CC1CCCN(C(=O)CNS(=O)(=O)c2cccs2)C1 (centres undefined),-1,1,0,-1,59,3,/,/
NS(=O)(=O)c1ccc(NC(=S)N2CCN(Cc3ccc(Cl)c(Cl)c3)CC2)cc1,-1,-9,-4,2,5,1,/,/
O=C1CC(=O)NC(SCC(=O)Nc2ccccc2[N+](=O)[O-])=N1,1,-4,0,0,19,14,/,/
CC(C)(C)C1CCC(OCC(O)CN2CCN(c3ccccn3)CC2)CC1 (centres undefined),-1,18*,-2,0,54,-4,0,94*
CCOC(=O)C1CSCCS(=O)(=O)N1Cc1cc(F)ccc1Br (centres undefined),/,/,/,1,/,/,/,/
COc1cccc(-c2c(-c3cc(OC)cc(OC)c3)n(C)c3ccc(-c4cnc(N5CCOCC5)nc4)cc23)c1,0,11,-3,1,/,2,/,/
CCOC(=O)C1=CN(Cc2ccc(OC)cc2)C=C(C(=O)OCC)C1c1cccs1,0,16*,-7,1,23,0,-1,7
COC(=O)C[C@H]1CC[C@@H](NC(=O)C2CC2)[C@@H](CO)O1,-1,18*,/,2,/,/,0,-1
Nc1ccc(N=Nc2ccccc2)c(N)n1,-1,-1,-4,1,14,3,/,/
CCCCCCCCN1C(=O)[C@@H](CC(=O)NCC23CC4CC(CC(C4)C2)C3)C[C@@]2(C(=O)OC)C1=C[C@H](C1CCCC1)O[C@@H]2C,/,/,/,1,/,/,/,/
COC(=O)CSc1[nH]c(=O)cc(C)c1C#N,0,17*,0,0,13,4,0,-3
CC1CC(C)CN(C(=O)c2ccc(C(=O)c3ccccc3)cc2)C1 (centres undefined),0,-4,-1,0,25,0,/,/
CCN(CC(=O)NCc1ccc(F)cc1)C(=O)c1ccc2c(c1)OCO2,0,-2,-6,0,/,2,/,/
CC(C)n1c(SCC(=O)NC2CCCCC2)nnc1-c1ccco1,-1,-4,-1,0,/,-1,/,/
COc1ccc2ccc(OC)c(/C=N/NC(=O)c3cc4ccccc4o3)c2c1,0,-2,0,2,/,/,/,/

# High-throughput results deposited in PubChem by several laboratories.
